Experimental data published in ChEMBL document CHEMBL4041524, “Synthesis and Characterization of a Novel γ-Aminobutyric Acid Type A (GABAA) Receptor Ligand That Combines Outstanding Metabolic Stability, Pharmacokinetics, and Anxiolytic Efficacy” (J Med Chem, 2016).
Activity calls are given as the source filed them. No cut-off for these calls is given here.

Tests used:
[1] = Total plasma concentration in Sprague-Dawley rat at 10 mg/kg, po measured after 60 mins by LC-MS/MS analysis; type: ADME, organism-based
Procedure, shortened: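 Sprague-Dawley rats (n = 3 per time point) were given 10 mg/kg p.o. Total plasma concentrations were taken at 15, 30, 60 and 120 min. Brain levels of the dosed ligand and of the carboxylic acid metabolite were taken at 60 or 120 min.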

[2] = target: T1, GABA-A receptor; alpha-2/beta-3/gamma-2 (Homo sapiens) (UniProt P18507+P28472+P47869); test: Modulation of recombinant GABA alpha2beta3gamma2 receptor (unknown origin) expressed in Xenopus laevis oocytes assessed as change in GABA-induced EC(3 to 6) current at 100 nM by two-electrode voltage clamp assay; type: cell-based
Procedure, shortened: (§1)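 Xenopus laevis oocytes expressing α1, α2, α3 or α5 β3γ2 GABAARs were recorded by two-electrode voltage clamp. Modulation of the GABA EC3-6 current (taken as 100%) was tested at 100 nM, 1 μM and 10 μM in the same cells. Values are mean ± SEM, n = 3–4.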

[3] = target: T1, GABA-A receptor; alpha-2/beta-3/gamma-2 (Homo sapiens); test: Modulation of recombinant GABA alpha2beta3gamma2 receptor (unknown origin) expressed in Xenopus laevis oocytes assessed as change in GABA-induced EC(3 to 6) current at 1 uM by two-electrode voltage clamp assay; type: cell-based; procedure, shortened: as §1
[4] = target: T2, GABA-A receptor; alpha-5/beta-3/gamma-2 (Homo sapiens) (UniProt P18507+P28472+P31644); test: Modulation of recombinant GABA alpha5beta3gamma2 receptor (unknown origin) expressed in Xenopus laevis oocytes assessed as change in GABA-induced EC(3 to 6) current at 1 uM by two-electrode voltage clamp assay; type: cell-based; procedure, shortened: as §1
[5] = target: T2, GABA-A receptor; alpha-5/beta-3/gamma-2 (Homo sapiens); test: Modulation of recombinant GABA alpha5beta3gamma2 receptor (unknown origin) expressed in Xenopus laevis oocytes assessed as change in GABA-induced EC(3 to 6) current at 10 uM by two-electrode voltage clamp assay; type: cell-based; procedure, shortened: as §1
[6] = target: T3, GABA-A receptor; alpha-2/beta-3/gamma-2 (Homo sapiens, UniProt P18507+P28472+P47869); test: Modulation of recombinant human GABA alpha2beta3gamma2 receptor expressed in HEK293 cells assessed as change in GABA-induced current at -80 mV holding potential preincubated for 3 mins followed by co-administration of GABA by electrophysiology method; type: cell-based
T3 sequence (P18507 whole entry): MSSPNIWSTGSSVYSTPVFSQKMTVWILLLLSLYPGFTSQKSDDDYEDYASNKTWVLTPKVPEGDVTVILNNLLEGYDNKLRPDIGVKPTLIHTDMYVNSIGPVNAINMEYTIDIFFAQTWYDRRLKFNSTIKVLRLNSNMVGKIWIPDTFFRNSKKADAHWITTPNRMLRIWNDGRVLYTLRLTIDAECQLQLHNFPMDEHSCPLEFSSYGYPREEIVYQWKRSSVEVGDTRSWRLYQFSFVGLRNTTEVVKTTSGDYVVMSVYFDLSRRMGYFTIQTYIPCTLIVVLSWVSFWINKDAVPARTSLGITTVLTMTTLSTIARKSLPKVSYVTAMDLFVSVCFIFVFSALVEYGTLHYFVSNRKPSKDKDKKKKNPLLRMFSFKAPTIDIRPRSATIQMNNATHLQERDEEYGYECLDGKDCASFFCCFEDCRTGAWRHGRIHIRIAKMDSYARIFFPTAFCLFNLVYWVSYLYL
T3 sequence (P28472 whole entry): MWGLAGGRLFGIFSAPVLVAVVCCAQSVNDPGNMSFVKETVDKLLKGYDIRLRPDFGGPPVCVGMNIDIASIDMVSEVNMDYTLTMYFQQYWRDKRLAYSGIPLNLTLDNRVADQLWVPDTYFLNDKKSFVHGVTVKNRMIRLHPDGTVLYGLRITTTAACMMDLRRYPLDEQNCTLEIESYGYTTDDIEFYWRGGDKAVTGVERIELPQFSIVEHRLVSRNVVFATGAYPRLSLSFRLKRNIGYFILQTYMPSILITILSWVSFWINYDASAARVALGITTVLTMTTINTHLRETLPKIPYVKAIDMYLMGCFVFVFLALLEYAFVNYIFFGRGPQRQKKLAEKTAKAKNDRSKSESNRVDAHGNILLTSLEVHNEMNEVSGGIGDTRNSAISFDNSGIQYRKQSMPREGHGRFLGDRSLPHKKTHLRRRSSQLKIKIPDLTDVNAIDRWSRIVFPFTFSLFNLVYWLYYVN
T3 sequence (P47869 whole entry): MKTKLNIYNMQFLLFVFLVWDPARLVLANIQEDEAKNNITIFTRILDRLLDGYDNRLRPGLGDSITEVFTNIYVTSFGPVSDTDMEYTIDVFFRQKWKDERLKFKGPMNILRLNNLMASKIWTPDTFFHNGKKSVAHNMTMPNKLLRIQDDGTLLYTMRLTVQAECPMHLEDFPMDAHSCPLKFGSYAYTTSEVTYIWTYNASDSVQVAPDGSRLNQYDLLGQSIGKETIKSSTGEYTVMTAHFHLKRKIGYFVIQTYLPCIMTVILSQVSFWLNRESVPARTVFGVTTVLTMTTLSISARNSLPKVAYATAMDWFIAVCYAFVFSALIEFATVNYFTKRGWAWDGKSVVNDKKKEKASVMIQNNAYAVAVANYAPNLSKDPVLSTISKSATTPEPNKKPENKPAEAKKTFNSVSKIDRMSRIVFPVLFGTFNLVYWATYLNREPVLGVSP

Plasma = test: Fraction unbound in rat plasma by equilibrium dialysis method; type: ADME, cell-free
Procedure, shortened: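 Fraction unbound was determined in vitro by equilibrium dialysis with rat plasma protein and rat brain.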

[7] = Drug uptake in Sprague-Dawley rat brain at 10 mg/kg, ip measured after 4 hrs; type: ADME, organism-based; details: read-out: Drug uptake
Procedure, shortened: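 Rats were given 10 mg/kg i.p. (n = 3), and total plasma and brain concentrations were measured at 4 h. Unbound concentrations were calculated as Fu × total concentration, and Kp,uu = Cu,brain/Cu,plasma.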

Rattus norvegicus [8] = test: Anxiolytic like activity in water-deprived Sprague-Dawley rat assessed as increase in water drinking time during punished period at 20 mg/kg, po administered 30 mins prior to testing by Vogel conflict test relative to control; type: functional
Procedure, shortened: (§2)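 Water-deprived male Sprague-Dawley rats (n = 6–8) drank during unpunished and punished periods, with licking suppressed by mild shock in punished periods. Compounds were given 30 min before testing. Analysis was ANOVA with Dunnett's test.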

Rattus norvegicus [9] = test: Anxiolytic like activity in water-deprived Sprague-Dawley rat assessed as increase in water drinking time during punished period at 3 mg/kg, po administered 30 mins prior to testing by Vogel conflict test relative to control; type: functional, organism-based; procedure, shortened: as §2
Rattus norvegicus [10] = test: Anxiolytic like activity in water-deprived Sprague-Dawley rat assessed as increase in water drinking time during punished period at 60 mg/kg, po administered 30 mins prior to testing by Vogel conflict test relative to control; type: functional; procedure, shortened: as §2
Rattus norvegicus [11] = test: Toxicity in water-deprived Sprague-Dawley rat assessed as effect on water drinking time during nonpunished period up to 60 mg/kg, po administered 30 mins prior to testing; type: organism-based; details: in vivo, 0.5 h
[12] = target: GABA-A receptor; alpha-1/beta-3/gamma-2 (Homo sapiens) (UniProt P14867+P18507+P28472); test: Modulation of recombinant GABA alpha1beta3gamma2 receptor (unknown origin) expressed in Xenopus laevis oocytes assessed as change in GABA-induced EC(3 to 6) current by two-electrode voltage clamp assay; type: cell-based; procedure, shortened: as §1

## C#Cc1ccc2c(c1)C(c1ccccn1)=NCc1c(-c3cnco3)ncn1-2
[1]
  concentration at 1 h: 3910 nM
[2]
  Activity: 100%
[3]
  Activity: 201%
[4]
  Activity: 158%
[5]
  Activity: 246%
[6]
  EC50: 0.118 µM
Plasma
  Fu: 25.9%
[7]
  concentration at 4 h: 2050 nM
Rattus norvegicus [8]
  Activity: 330%
Rattus norvegicus [9]
  Activity: inactive
Rattus norvegicus [10]
  Activity: 200%
Rattus norvegicus [11]
  Activity: Non-Toxic
[12]
  Activity: Dose-dependent effect
